# ChEMBL document CHEMBL4428069, “Parallel inhibition of amino acid efflux and growth of erythrocytic Plasmodium falciparum by mefloquine and non-piperidine analogs: Implication for the mechanism of antimalarial action” (Bioorg Med Chem Lett, 2016)
# Activity calls are given as the source filed them. The calls are words filed in the database; no cut-off is given here.
# Experiments:
# [1] = system: Plasmodium falciparum; test: Antimalarial activity against trophozoite stage of Plasmodium falciparum 3D7 infected-erythrocytes assessed as reduction in Leu efflux after 4 hrs by UPLC method; assay type: functional, organism-based; settings: 3D7, 4 h
# Procedure, shortened: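 Trophozoite-stage 3D7-infected erythrocytes at 2% hematocrit and 10% parasitemia, cultured in medium lacking Leu and Val with D-norvaline as internal standard. Full concentration–response up to 1000 nM with a 4 h endpoint. Leu in the recovered conditioned medium quantified by UPLC (AccQ-Tag). Mean and standard deviation of three independent experiments.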
# [2] = system: Plasmodium falciparum; test: Antimalarial activity against chloroquine/mefloquine-sensitive Plasmodium falciparum 3D7 infected-erythrocytes assessed as parasite growth inhibition after 48 to 54 hrs by SYBR green 1-based replication method; assay type: functional, organism-based
# Procedure, shortened: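 Chloroquine- and mefloquine-sensitive 3D7 strain; growth inhibition measured with a SYBR Green I-based replication assay. IC50 reported as mean and standard deviation of three independent experiments.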
# [3] = system: Plasmodium falciparum; test: Antimalarial activity against chloroquine-resistant, mefloquine-sensitive Plasmodium falciparum W2 assessed as parasite growth inhibition by [3H]hypoxanthine incorporation assay
# [4] = system: Plasmodium falciparum; test: Antimalarial activity against trophozoite stage of Plasmodium falciparum 3D7 infected-erythrocytes assessed as inhibition of Leu efflux at 160 nM after 60 mins by UPLC method; assay type: functional; settings: 3D7, 4 h, in the assay text read “after 4 hrs” for “after 60 mins”
# Procedure, shortened: (§1)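 Time course on 3D7-infected erythrocytes in medium lacking Leu and Val, with D-norvaline as internal standard. Exposure to 160 nM or DMSO, with conditioned medium sampled from 0 to 240 min. Leu in the medium measured by UPLC (AccQ-Tag), with a hyperbolic fit of the treated data. Points are the average of two technical replicates.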
# [5] = system: Plasmodium falciparum; test: Antimalarial activity against trophozoite stage of Plasmodium falciparum 3D7 infected-erythrocytes assessed as reduction in Leu efflux at 160 nM after 120 mins by UPLC method; assay type: functional, organism-based; procedure, shortened: as §1
# [6] = system: Plasmodium falciparum; test: Antimalarial activity against mefloquine-sensitive Plasmodium falciparum 3D7 infected-erythrocytes assessed as parasite growth inhibition after 48 hrs by sandwich ELISA; assay type: functional; settings: 3D7, 48 h
Structure (SMILES),IC50 [1] [nM],IC50 [2] [nM],IC90 [3] [nM],inhibition at 0.16 µM [4] [%],Activity [5],IC90 [6] [nM]
NCCCNCC(O)c1cc(C(F)(F)F)nc2c(C(F)(F)F)cccc12 (stereo not given),5000,1600,,,,
CN(C)CCNCC(O)c1cc(C(F)(F)F)nc2c(C(F)(F)F)cccc12 (stereo not given),320,240,1300,,,
O=C1C(O)=C([C@H]2CC[C@H](c3ccc(Cl)cc3)CC2)C(=O)c2ccccc21 [ATOVAQUONE],> 1000,0.6,,,,
CCCCN(CCCN)CC(O)c1cc(C(F)(F)F)nc2c(C(F)(F)F)cccc12 (stereo not given),180,49,,,,
CC(C)NCC(O)c1cc(C(F)(F)F)nc2c(C(F)(F)F)cccc12 (stereo not given),14,7.4,13,,,
OCCNCC(O)c1cc(C(F)(F)F)nc2c(C(F)(F)F)cccc12 (stereo not given),500,340,710,,,
CC(C)N(CC(O)c1cc(C(F)(F)F)nc2c(C(F)(F)F)cccc12)C(C)C (stereo not given),590,350,12,,,
C#CCCNCC(O)c1cc(C(F)(F)F)nc2c(C(F)(F)F)cccc12 (stereo not given),51,34,,,,
C#CCNCC(O)c1cc(C(F)(F)F)nc2c(C(F)(F)F)cccc12 (stereo not given),140,110,1400,,,
"O[C@@H](c1cc(C(F)(F)F)nc2c(C(F)(F)F)cccc12)[C@H]1CCCCN1 [(S,R)-MEFLOQUINE]",22,9.1,16,70,Active,146
C#CCCN(CCCN)CC(O)c1cc(C(F)(F)F)nc2c(C(F)(F)F)cccc12 (stereo not given),360,140,,,,
OC(CNCCC1CCCC1)c1cc(C(F)(F)F)nc2c(C(F)(F)F)cccc12 (stereo not given),210,120,,,,
OC(CNC1CCCCC1)c1cc(C(F)(F)F)nc2c(C(F)(F)F)cccc12 (stereo not given),9.7,3.8,6,,,
CCCN(CCC)CC(O)c1cc(C(F)(F)F)nc2c(C(F)(F)F)cccc12 (stereo not given),9.3,4.7,,,,
CC1(C)N=C(N)N=C(N)N1OCCCOc1cc(Cl)c(Cl)cc1Cl,> 1000,,,,,
OC(CNC12CC3CC(CC(C3)C1)C2)c1cc(C(F)(F)F)nc2c(C(F)(F)F)cccc12 (stereo not given),15,5.9,,,,
OC(CNc1ccccc1)c1cc(C(F)(F)F)nc2c(C(F)(F)F)cccc12 (stereo not given),2600,2000,1200,,,
CCOCC(O)c1cc(C(F)(F)F)nc2c(C(F)(F)F)cccc12 (stereo not given),22000,22000,,,,
CCCCNCC(O)c1cc(C(F)(F)F)nc2c(C(F)(F)F)cccc12 (stereo not given),9,4.9,5,,,
OC(CNCCc1ccccc1)c1cc(C(F)(F)F)nc2c(C(F)(F)F)cccc12 (stereo not given),13,8.5,11,,,
CCCNCC(O)c1cc(C(F)(F)F)nc2c(C(F)(F)F)cccc12 (stereo not given),10,4.2,1,,,
